# Reference: ChEMBL document CHEMBL1125826, “Synthesis and biological activity of 5-amino- and 5-hydroxyquinolones, and the overwhelming influence of the remote N1-substituent in determining the structure-activity relationship” (1991)
# Experiments:
# Format in all cases: functional
# [1] = molecular target: DNA gyrase (Escherichia coli) (UniProt P0AES6+P0AES4); assay: Minimum inhibitory concentration against Escherichia coli DNA-gyrase in supercoiling assay
# Enterobacter cloacae = assay: Antibacterial activity was determined against gram negative organism, Enterobacter cloacae MA2646; conditions: Enterobacter cloacae; read-out: MIC
# Escherichia coli = assay: Antibacterial activity was determined against gram negative organism, Escherichia coli vogel; conditions: Escherichia coli; read-out: MIC
# In short: (§1)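 MIC (µg/mL) by standard microtitration against a panel of 10 Gram-positive and Gram-negative organisms; values averaged from multiple experiments.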
# Bacteria [2] = assay: MIC ratio measured as the mean MICs of gram-negative bacteria
# In short: (§2)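 Geometric mean of the microtitration MICs (µg/mL) over the Gram-negative organisms, and separately over the Gram-positive organisms, of the 10-strain panel; individual MICs averaged from multiple experiments.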
# Bacteria [3] = assay: MIC ratio measured as the mean MICs of gram-positive bacteria; in short: as §2
# Klebsiella pneumoniae = assay: Antibacterial activity was determined against gram negative organism, Klebsiella pneumoniae MGH-2; conditions: Klebsiella pneumoniae; read-out: MIC; in short: as §1
# Pseudomonas aeruginosa = assay: Antibacterial activity was determined against gram negative organism, Pseudomonas aeruginosa UI-18; conditions: Pseudomonas aeruginosa; read-out: MIC; in short: as §1
# Bacteria [4] = assay: Antibacterial activity was determined against gram negative organism, Providencia rettgeri. M1771; conditions: Bacteria; read-out: MIC; in short: as §1
# Staphylococcus aureus [5] = assay: Antibacterial activity was determined against gram positive organism, Staphylococcus aureus H228; conditions: Staphylococcus aureus; read-out: MIC; in short: as §1
# Streptococcus pneumoniae = assay: Antibacterial activity was determined against gram positive organism, Streptococcus pneumoniae SV-1; conditions: Streptococcus pneumoniae; read-out: MIC; in short: as §1
# Enterococcus faecalis = assay: Antibacterial activity was determined against gram positive organism, Streptococcus faecalis MGH-2; conditions: Enterococcus faecalis; read-out: MIC; in short: as §1
# Staphylococcus aureus [6] = assay: Antibacterial activity was determined against gram positive organism, Staphylococcus aureus UC76; in short: as §1
# Streptococcus pyogenes = assay: Antibacterial activity was determined against gram positive organism, Streptococcus pyogenes C203; conditions: Streptococcus pyogenes; read-out: MIC; in short: as §1
# [7] = Staphylococcus aureus, read-out: MIC
Compound,MIC [1] [µg/mL],MIC (Enterobacter cloacae) [µg/mL],MIC (Escherichia coli) [µg/mL],Geometric mean MIC over Gram-negative bacteria (µg/mL) (Bacteria [2]),Geometric mean MIC over Gram-positive bacteria (µg/mL) (Bacteria [3]),MIC (Klebsiella pneumoniae) [µg/mL],MIC (Pseudomonas aeruginosa) [µg/mL],MIC (Bacteria [4]) [µg/mL],MIC (Staphylococcus aureus [5]) [µg/mL],MIC (Streptococcus pneumoniae) [µg/mL],MIC (Enterococcus faecalis) [µg/mL],MIC (Staphylococcus aureus [6]; [7]) [µg/mL],MIC (Streptococcus pyogenes) [µg/mL],MIC (Staphylococcus aureus [6]) [µg/mL],Ratio (Bacteria [3])
CCn1cc(C(=O)O)c(=O)c2c(N)c(F)c(N3CCNCC3)c(F)c21,2.5,0.2,0.1,0.26,1.15,0.2,0.8,0.4,1.6,1.6,1.6,0.2,3.1,–,–
CCn1cc(C(=O)O)c(=O)c2cc(F)c(N3CCNCC3)c(Cl)c21,2.5,0.1,0.1,0.3,1.19,0.2,3.1,0.4,0.4,3.1,3.1,–,3.1,0.2,–
CCn1cc(C(=O)O)c(=O)c2cc(F)c(N3CC(C)NC(C)C3)cc21 (configuration not stated),2.5,0.2,0.2,0.6,1.21,0.4,6.3,0.8,1.6,1.6,1.6,–,1.6,0.4,–
CCn1cc(C(=O)O)c(=O)c2c(N)c(F)c(N3CCNCC3)c(Cl)c21,5,0.4,0.2,0.79,2.37,0.4,6.3,1.6,3.1,3.1,6.3,0.4,3.1,–,–
CCn1cc(C(=O)O)c(=O)c2cc(F)c(N3CCNC(C)C3)cc21 (configuration not stated),2.5,0.1,0.1,0.23,1.05,0.2,1.6,0.2,1.6,1.6,1.6,–,1.6,0.2,–
O=C(O)c1cn(C2CC2)c2c(F)c(N3CCNCC3)c(F)c(O)c2c1=O,0.5,0.1,0.05,0.17,1.06,0.2,0.8,0.2,1.6,1.6,1.6,0.2,1.6,–,–
CC1CN(c2cc3c(cc2F)c(=O)c(C(=O)O)cn3-c2ccc(F)cc2F)CCN1 (configuration not stated) [TEMAFLOXACIN],0.75,0.05,0.05,0.15,0.087,0.1,1.6,0.2,0.1,0.1,0.2,–,0.1,0.025,–
CCn1cc(C(=O)O)c(=O)c2c(N)c(F)c(N3CCNCC3)cc21,2.5,0.2,0.2,0.6,0.11,0.4,3.1,1.6,0.4,0.1,0.2,0.05,0.05,–,–
CCn1cc(C(=O)O)c(=O)c2c(O)c(F)c(N3CCNCC3)c(F)c21,5,0.4,0.4,0.8,12.56,0.8,1.6,1.6,12.5,25,25,1.6,25,–,–
CCn1cc(C(=O)O)c(=O)c2cc(F)c(N3CC(C)NC(C)C3)c(F)c21 (configuration not stated),3.8,0.2,0.2,0.79,3.17,0.4,12.5,1.6,1.6,6.3,6.3,–,6.3,0.8,–
NC1CCN(c2c(F)cc3c(=O)c(C(=O)O)cn(C4CC4)c3c2Cl)C1 (stereo in doubt; 1f-4),0.25,–,–,0.057,–,–,–,–,–,–,–,–,–,–,–
NC1CCN(c2c(F)cc3c(=O)c(C(=O)O)cn(C4CC4)c3c2Cl)C1 (stereo in doubt; 1h-4),0.5,–,–,0.029,–,–,–,–,–,–,–,–,–,–,–

# Second part, led by results:
MIC [1] [µg/mL],MIC (Enterobacter cloacae) [µg/mL],MIC (Escherichia coli) [µg/mL],Geometric mean MIC over Gram-negative bacteria (µg/mL) (Bacteria [2]),Geometric mean MIC over Gram-positive bacteria (µg/mL) (Bacteria [3]),MIC (Klebsiella pneumoniae) [µg/mL],MIC (Pseudomonas aeruginosa) [µg/mL],MIC (Bacteria [4]) [µg/mL],MIC (Staphylococcus aureus [5]) [µg/mL],MIC (Streptococcus pneumoniae) [µg/mL],MIC (Enterococcus faecalis) [µg/mL],MIC (Staphylococcus aureus [6]; [7]) [µg/mL],MIC (Streptococcus pyogenes) [µg/mL],MIC (Staphylococcus aureus [6]) [µg/mL],Compound,Ratio (Bacteria [3])
2.5,0.2,0.1,0.3,0.53,0.2,1.6,0.4,0.4,0.8,0.8,0.2,0.8,–,CCn1cc(C(=O)O)c(=O)c2c(N)c(F)c(N3CCC(N)C3)c(F)c21 (configuration not stated),–
5,0.4,0.4,–,–,0.8,12.5,1.6,6.3,12.5,12.5,1.6,12.5,–,CCn1cc(C(=O)O)c(=O)c2c(O)c(F)c(N3CCNC(C)C3)c(F)c21 (configuration not stated),–
3.8,0.4,0.2,1.05,0.17,1.6,6.3,1.6,0.2,0.2,0.2,0.1,0.2,–,CCNCC1CCN(c2c(F)c(N)c3c(=O)c(C(=O)O)cn(CC)c3c2F)C1 (configuration not stated),–
2.5,3.1,1.6,6.28,1.59,6.3,25,12.5,1.6,1.6,1.6,0.4,6.3,–,CCNCC1CCN(c2c(F)c(N)c3c(=O)c(C(=O)O)cn(CC)c3c2Cl)C1 (configuration not stated),–
2.5,0.4,0.1,0.6,0.15,0.4,3.1,1.6,0.2,0.2,0.2,–,0.1,0.1,CCNCC1CCN(c2cc3c(cc2F)c(=O)c(C(=O)O)cn3CC)C1 (configuration not stated),–
2.5,0.4,0.4,1.38,0.2,0.8,12.5,3.1,0.4,0.2,0.4,0.05,0.2,–,CCNCC1CCN(c2c(F)c(O)c3c(=O)c(C(=O)O)cn(CC)c3c2F)C1 (configuration not stated),–
7.5,0.8,0.4,1.58,4.79,0.8,12.5,3.1,1.6,12.5,6.3,0.8,25,–,CCn1cc(C(=O)O)c(=O)c2c(N)c(F)c(N3CC(C)NC(C)C3)c(F)c21 (configuration not stated),–
2.5,0.2,0.2,0.69,0.057,0.4,12.5,0.8,0.1,0.05,0.1,–,0.05,0.025,CCNCC1CCN(c2c(F)cc3c(=O)c(C(=O)O)cn(CC)c3c2Cl)C1 (configuration not stated),–
7.5,0.2,0.2,0.6,2.07,0.4,3.1,1.6,1.6,3.1,3.1,0.4,6.3,–,CCn1cc(C(=O)O)c(=O)c2c(N)c(F)c(N3CCNC(C)C3)c(F)c21 (configuration not stated),–
2.5,0.1,0.1,0.26,–,0.2,1.6,0.4,0.1,0.1,0.1,–,0.1,0.05,CCNCC1CCN(c2c(F)cc3c(=O)c(C(=O)O)cn(CC)c3c2F)C1 (configuration not stated) [MERAFLOXACIN],0.087
